The subject of test [1] is MDA-MB-231. The experiment in a line: Antiproliferative activity against human MDA-MB-231 cells after 48 hrs by MTT assay. The test is classed as functional, cell-based. Put shortly:
(§1)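 MTT assay: cells seeded at 1 × 10^4 per well in DMEM with 10% FBS, left 24 h at 37 °C in CO2; compounds diluted in medium added alongside vehicle control for 48 h; MTT (5 mg/mL) added for 4 h, formazan dissolved in DMSO, absorbance read at 540 nm; IC50 in µM.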
In general terms: Tetrazolium dyes change colour on reduction, which living cells bring about.

The subject of test [2] is HEK293. As to the kind of experiment: Antiproliferative activity against human HEK293 cells after 48 hrs by MTT assay. The test is classed as cell-based. The conditions noted are these: HEK293, 48 h. Put shortly: as §1
Test [3] concerns MCF7. As to the kind of experiment: Antiproliferative activity against human MCF7 cells after 48 hrs by MTT assay. The class given is functional, cell-based. Put shortly: as §1
The subject of test [4] is Rattus norvegicus. The experiment in a line: Estrogenic antagonistic activity in bilaterally ovariectomized Sprague-Dawley rat assessed as inhibition of ethynylesterol-induced uterine weight at 10 mg/kg, po once daily for 3 days measured on day 31 of age. The class given is functional. Put shortly: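 Antagonism read as uterine fresh weight in rats given compound orally at 10 mg/kg/day alongside 17α-ethynylestradiol (0.02 mg/kg/day); inhibition expressed relative to the ethynylestradiol-only group; means ± SEM, at least six animals per group.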

In test [5] the test system is Rattus norvegicus. As to the kind of experiment: Estrogenic agonistic activity in bilaterally ovariectomized Sprague-Dawley rat assessed as uterine weight gain at 10 mg/kg, po once daily for three days measured on day 31 of age. The test is classed as functional. Summed up: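 Immature rats dosed orally once daily for three consecutive days; vehicle-only group as control. Autopsy 24 h after last dose on day 31 of age: vaginal smear taken, uterus excised, blotted and weighed fresh. Vaginal opening, vaginal epithelial cornification and uterine weight increase scored; gain expressed as percent of vehicle control; means ± SEM, at least six per group.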

Where [6] appears, read: Homo sapiens, MDA-MB-231, 48 h, read-out: IC50.
[7] abbreviates: Homo sapiens, MCF7, 48 h, read-out: IC50.

The structures appear in SMILES notation. Bounds are passed on as bounds.

The text below walks through data of ChEMBL document CHEMBL1152595, “Synthesis and biological evaluation of 2,3,4-triarylbenzopyran derivatives as SERM and therapeutic agent for breast cancer” (Bioorg Med Chem, 2009).

As usually defined, the IC50 is the concentration that inhibits the measured activity by half. What is called inhibition in vivo is the change of the read-out against control, counted positive when it falls. On to `CC(=O)Oc1ccc([C@@H]2Oc3ccccc3[C@H](c3ccc(O)cc3)[C@H]2c2ccccc2)cc1`, for which the IC50 result in test [1] (mda-mb-231) was “Not Active”; in test [2], above 100 µM; in test [3] (mcf7) it was “Not Active”. In addition, the inhibition in vivo at 10 mg/kg in test [4] was 4.2%. Further, the Activity in test [5] amounted to 105.18%.
Take `CC(=O)Oc1ccc([C@@H]2Oc3ccccc3[C@H](c3ccc(OCCCN(C)C)cc3)[C@H]2c2ccccc2)cc1`: the results for the 50% inhibitory concentration (IC50) in test [1] (setting [6]), in test [2] and in test [3] (setting [7]) were 5.61 µM, 14 µM and 11 µM, respectively. Moreover, the inhibition in vivo at 10 mg/kg in test [4] was determined as 58.4%. Further, in test [5], the Activity worked out at 117.2%.
For the molecule `CC(=O)Oc1ccc([C@@H]2Oc3ccccc3[C@H](c3ccc(OCCN(C(C)C)C(C)C)cc3)[C@H]2c2ccccc2)cc1`, the IC50 result in test [1] (mda-mb-231) and in test [3] (mcf7) was “Not Active” each time. In test [4], the inhibition in vivo at 10 mg/kg is 73.9%. Moreover, the Activity in test [5] worked out at 146.6%.
On to `Oc1ccc([C@@H]2Oc3ccccc3[C@H](c3ccc(OCCN4CCCC4)cc3)[C@H]2c2ccccc2)cc1`, for which the values for the IC50 in test [1] (setting [6]), in test [2] and in test [3] (setting [7]) were 17.8 µM, 36.3 µM and 18.4 µM, respectively. The inhibition in vivo at 10 mg/kg in test [4] was determined as 69.2%. In addition, in test [5], the Activity turned out to be 11.25%.
Regarding `CCN(CC)CCOc1ccc([C@H]2c3ccccc3O[C@@H](c3ccc(OC(C)=O)cc3)[C@@H]2c2ccccc2)cc1`, the IC50 entry in test [1] (mda-mb-231) was “Not Active”; in test [2], 16.1 µM; in test [3] (setting [7]), 11.7 µM. The inhibition in vivo at 10 mg/kg in test [4] amounted to 59.3%. Also, the Activity in test [5] was 41.2%.
`O=C1c2ccccc2O[C@@H](c2ccc(OCCN3CCCC3)cc2)[C@@H]1c1ccccc1`: the IC50 entry in test [1] (mda-mb-231) is “Not Active”; in test [2] it was 34 µM; in test [3] (mcf7), “Not Active”. The inhibition in vivo at 10 mg/kg in test [4] was 45.4%. In addition, the Activity in test [5] is 13.17%.
With `Oc1ccc([C@@H]2Oc3ccccc3[C@H](c3ccc(OCCN4CCCCC4)cc3)[C@H]2c2ccccc2)cc1`, the IC50 in test [1] (setting [6]) was 8.65 µM; in test [2], 38.3 µM; in test [3] (setting [7]), 7.79 µM. Further, in test [4], the inhibition in vivo at 10 mg/kg amounted to 51.5%. Moreover, the Activity in test [5] is 28.2%.
In the case of `OC1c2ccccc2O[C@@H](c2ccc(OCCN3CCCC3)cc2)[C@@H]1c1ccccc1` (some centres undefined), the IC50 entry in test [1] (mda-mb-231) and in test [3] (mcf7) was “Not Active” each time. In test [4], the inhibition in vivo at 10 mg/kg is 29%. Besides, the Activity in test [5] is 124.5%.
For the molecule `Oc1ccc([C@H]2c3ccccc3O[C@@H](c3ccc(O)cc3)[C@@H]2c2ccccc2)cc1`, the IC50 entry in test [1] (mda-mb-231) was “Not Active”; in test [2], above 500 µM; in test [3] (mcf7) it was “Not Active”. Moreover, the inhibition in vivo at 10 mg/kg in test [4] worked out at 21.2%. In addition, the Activity in test [5] came to 142.9%.
For the molecule `CC(=O)Oc1ccc([C@@H]2Oc3ccccc3[C@H](c3ccc(OCCN4CCCCC4)cc3)[C@H]2c2ccccc2)cc1`, the values for the IC50 in test [1] (setting [6]), in test [2] and in test [3] (setting [7]) were 14 µM, 29.8 µM and 16.8 µM, respectively. The inhibition in vivo at 10 mg/kg in test [4] came out at 51.4%. Also, the Activity in test [5] is 171.4%.
Turning to `CC(=O)Oc1ccc([C@@H]2Oc3ccccc3[C@H](c3ccc(OCCN4CCCCCC4)cc3)[C@H]2c2ccccc2)cc1`, the results for the concentration for half-maximal inhibition (IC50) result in test [1] (mda-mb-231), in test [2] and in test [3] (mcf7) were “Not Active”, 88.6 µM and “Not Active”, respectively. Also, the inhibition in vivo at 10 mg/kg in test [4] worked out at 30.6%. The Activity in test [5] came to 108.3%.
In the case of `CC(C)N(CCOc1ccc([C@H]2c3ccccc3O[C@@H](c3ccc(O)cc3)[C@@H]2c2ccccc2)cc1)C(C)C`, the IC50 in test [1] (setting [6]) was determined as 7.48 µM; in test [2], 20.5 µM; in test [3] (setting [7]), 6.97 µM. For the same molecule, the inhibition in vivo at 10 mg/kg in test [4] came to 69%. Also, the Activity in test [5] is reported as 225%.
For `COc1ccc2c(c1)OC(C)(C)C(c1ccccc1)C2c1ccc(OCCN2CCCC2)cc1` (centres undefined) [ORMELOXIFENE], the inhibition in vivo at 10 mg/kg in test [4] was found to be 77.9%. The Activity in test [5] is given as 164.3%.
Consider `CC/C(=C(\c1ccccc1)c1ccc(OCCN(C)C)cc1)c1ccccc1` [TAMOXIFEN], for which the IC50 turned out to be 9.86 µM in test [1] (setting [6]) and 7.65 µM in test [3] (setting [7]). Besides, the inhibition in vivo at 10 mg/kg in test [4] came out at 27.4%. Moreover, in test [5], the Activity amounted to 208.8%.
